Screening data as filed in PubChem.
Vif inh: HIV Vif self-association inhibitors, primary screen, imaging, HEK293T, single point; HEK293T cells, Vif self-association by quenched fluorescence, 24 h; inhibition, % at 7.49 µM; hit rate 0.35% among 340,000; AID 602346, 2012; in the data active = inhibition above about 50%, passing the limit was not always enough
TAG inh: inhibitors of triacylglycerol accumulation, primary screen, cell-based, uHTS, fluorescence, H9c2 | H9c2 cells, Nile Red lipid (TAG) fluorescence; cells loaded with 200 µM oleic acid | inhibition, % at 12.5 µM | hit rate 0.66% among 230,000 | AID 651582, 2012;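 active = pattern-corrected inhibition of lipid staining of at least 50% with the nuclear-stain viability signal not falling by more than 50%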
SMARCA2 activ: SMARCA2 (BRM) function activators, primary screen, cell-based, luminescence, high throughput; hit rate 1% among 370,000; activation, % at 9.1 µM; AID 652017, 2013; MG213 cells, MMTV-luciferase reporter, dexamethasone, overnight; in the data active = activation above about 7.8%
SR-BI DiI inh: inhibitors of SR-BI mediated HDL lipid uptake, primary screen, ldlA[mSR-BI] cells, fluorescence, single point | AID 488896, 2010 | ldlA[mSR-BI] CHO cells, DiI-HDL uptake fluorescence, 3 h | Scavenger receptor class B member 1 (Mus musculus), Q61009 | hit rate 0.96% among 320,000 | inhibition, % at 12.5 µM;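 active = mean replicate inhibition of at least 70% and a set share of replicates each scoring 70 or more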
Target sequence (Q61009 whole entry, looked up): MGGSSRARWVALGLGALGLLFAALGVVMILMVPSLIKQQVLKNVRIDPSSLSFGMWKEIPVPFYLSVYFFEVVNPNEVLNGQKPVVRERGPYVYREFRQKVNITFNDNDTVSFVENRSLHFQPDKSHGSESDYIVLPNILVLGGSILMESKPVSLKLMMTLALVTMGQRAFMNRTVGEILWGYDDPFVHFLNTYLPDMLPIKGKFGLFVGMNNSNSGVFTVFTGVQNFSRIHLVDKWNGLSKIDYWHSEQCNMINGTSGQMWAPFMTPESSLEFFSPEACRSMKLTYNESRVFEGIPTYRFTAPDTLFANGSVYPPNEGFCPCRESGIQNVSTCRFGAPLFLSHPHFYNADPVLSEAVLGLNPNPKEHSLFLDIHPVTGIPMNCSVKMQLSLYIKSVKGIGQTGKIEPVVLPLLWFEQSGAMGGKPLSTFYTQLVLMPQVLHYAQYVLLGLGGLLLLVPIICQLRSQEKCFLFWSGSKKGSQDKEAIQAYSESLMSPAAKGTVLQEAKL
SR-BI DiI-HDL act: activators of SR-BI mediated DiI-HDL uptake, primary screen, ldlA[mSR-BI] CHO cells, DiI fluorescence. activation, % at 12.5 µM. AID 504775, 2011. hit rate 0.096% among 320,000. 3 h; 100 = double the neutral-control signal;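 active = mean replicate activation of at least 60% and every replicate at or above 60%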
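material = CHO ldlA[mSR-BI] cells | medium = Ham's F12 with 0.5% BSA, HEPES 25 mM, pH 7.4 | reagent = fluorescent DiI-HDL, 10 µg/mL final | compound dosing = single-point compound dose | incubation = 3 h, 37 °C | measured by = bottom-read fluorescence, 550/595 nm | measure = HDL uptake via cellular fluorescence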
SMARCA2 conf: SMARCA2 (BRM) function activators, confirmation, cell-based, luminescence, triplicate | hit rate 30% among 3,500 | MG213 cells, MMTV-luciferase with dexamethasone, overnight; MG213 cells expressing E1A, Rb sequestered; DMSO wells 0%, reference activator 100% | activation, % at 9.1 µM | shares compounds with SMARCA2 activ | AID 652260, 2013;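 active = activation above its plate's cutoff, the mean activation of tested wells plus 3 SD, cut at about 7.9% in these data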
VP16 Luc act: GAL4-VP16 luciferase reporter activation, counter-screen for SMARCA2 (BRM) activator project, cell-based, pG5luc, luminescence, high throughput | shares compounds with SMARCA2 activ | activation, % at 9.1 µM | HEK293 GAL4-VP16 pG5luc reporter; scaled: DMSO wells 0%, SAHA wells 100% | hit rate 41% among 3,500;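 active = activation above the solvent-only control well mean plus 3 SD, averaged across control plates, cut at about 5.2% in these data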
Large screens that a line does not name were inactive (follow-up assays come after a bar, where shown). Sampled rows, rich in hits. Any-hit rate of the full collection: about 2.5%.

CCOC(=O)[C@H]1[C@H]2COc3ccc(Cl)cc3[C@@H]2N2C(=O)c3cc(Br)ccc3NC(=O)[C@@]12C	none
COCCN1CCN(c2c(C)c(C)nc3cc(-c4cccc(OC)c4)nn23)CC1	SMARCA2 activ 11 | SMARCA2 conf 9.7 | VP16 Luc act inactive
COC(=O)[C@]12C[C@H](CC(=O)N3CCOCC3)C(=O)N(Cc3ccco3)C1=C[C@H](C(C)C)O[C@@H]2C1CC1	SMARCA2 activ 9.6 (no result: Vif inh, TAG inh, SR-BI DiI inh, SR-BI DiI-HDL act) | SMARCA2 conf inactive | VP16 Luc act inactive
FC(F)(F)c1cc(CCN2C(=S)NC[C@@H]2Cc2ccccc2)cc(C(F)(F)F)c1	none
Cc1cc(C(=O)O)c(C)o1	none (no result: Vif inh, TAG inh, SR-BI DiI inh, SR-BI DiI-HDL act)
COc1ccc(C2CC2C(=O)c2ccccn2)cc1 (stereo not given)	SMARCA2 activ 8.6 | SMARCA2 conf inactive | VP16 Luc act inactive
COC(=O)[C@]12C[C@H](CC(=O)N3CCC(c4ccccc4)CC3)C(=O)N(Cc3ccccc3)C1=C[C@H](COCc1ccccc1)O[C@@H]2C	none (no result: Vif inh, TAG inh, SR-BI DiI inh, SR-BI DiI-HDL act)
CCN(CC)CCOc1nc(C)nc2c1oc1ccccc12	SMARCA2 activ 8.5 | SMARCA2 conf inactive | VP16 Luc act inactive
Cc1ccc(C(=O)NNC(=O)Cc2cccs2)cc1	SMARCA2 activ 9.1 (no result: TAG inh) | SMARCA2 conf inactive | VP16 Luc act inactive
O=S1(=O)c2ccc(N3CCC[C@@H]3CO)cc2OCCCN1C1CC1	none (no result: Vif inh, TAG inh, SR-BI DiI inh, SR-BI DiI-HDL act)
Cc1nc(CSc2nsc(/C=C/N(C)C)c2C#N)cs1	none
NC(Cc1cnc[nH]1)c1csc(Nc2ccc(C(F)(F)F)cn2)n1 (stereo not given)	none (no result: SR-BI DiI inh, SR-BI DiI-HDL act)
Cc1cccc(C)c1NC(=O)C(C)Sc1nnc(C)n1CC1CCCO1 (stereo not given)	none (no result: Vif inh, TAG inh, SR-BI DiI inh, SR-BI DiI-HDL act)
Cc1[nH]c2ccccc2c1/C=N/Nc1nc2ccccc2[nH]1	TAG inh 64, SMARCA2 activ 21 | SMARCA2 conf 9.2 | VP16 Luc act inactive
COc1ccc(-n2nc3c(N4CCC(C(=O)NCc5cccc(C)c5)CC4)nnc(C)c3c2C)cc1	SMARCA2 activ 14 (no result: TAG inh) | SMARCA2 conf 17 | VP16 Luc act inactive
COC(=O)[C@@H](NC(=O)c1ccccc1OC1CCN(S(C)(=O)=O)CC1)C(C)C	none
O=C(NCC1CCCO1)c1sc2cc(Cl)ccc2c1Cl (stereo not given)	SMARCA2 activ 10 (no result: Vif inh, TAG inh) | SMARCA2 conf 8.4 | VP16 Luc act 9.4
O=C(Nc1ccc(N2CCN(C(=O)c3ccccc3)CC2)c(Cl)c1)c1ccco1	none
N#CCCn1cc(/C=N/NC(N)=S)c(-c2ccc(Br)cc2)n1	none
Cc1cccc(OCC(=O)O/N=C(\N)c2ccccn2)c1C	SMARCA2 activ 9.2 (no result: Vif inh) | SMARCA2 conf 10 | VP16 Luc act 7.0
COc1ccccc1Nc1nc2c(C)cccc2cc1C#N	none (no result: TAG inh)
COC(=O)Cc1csc(Nc2ccccc2)n1	SMARCA2 activ 8.4 | SMARCA2 conf inactive | VP16 Luc act inactive
Cc1ccccc1N(C(=O)Cn1nnc(-c2ccc(F)cc2)n1)C(C(=O)NC(C)(C)C)c1ccncc1 (stereo not given)	none
O=C(NC1CCCCC1)OC[C@@H]1CSCCS(=O)(=O)N1	none (no result: Vif inh, TAG inh, SR-BI DiI inh, SR-BI DiI-HDL act)
CCn1c(SCc2nc3ccccc3s2)nc2cc(S(=O)(=O)N3CCOCC3)ccc21	SMARCA2 activ 10 | SMARCA2 conf inactive | VP16 Luc act inactive
CCCC(=O)N1CCN(c2ccc(NC(=O)c3cc4ccccc4o3)cc2Cl)CC1	none
Cc1ccc(CN2CCCCC(NC(=O)c3ccc(F)c(F)c3)C2=O)cc1 (stereo not given)	none (no result: Vif inh, TAG inh, SR-BI DiI inh, SR-BI DiI-HDL act)
CCCN(/C=N/c1sc2c(c1C#N)CCCCC2)CCC	SMARCA2 activ 15 | SMARCA2 conf inactive | VP16 Luc act inactive
COc1ccccc1N(C)c1cc2c(c3c1ccn3C)C1CCC2O1 (stereo not given)	none (no result: Vif inh, TAG inh, SR-BI DiI inh, SR-BI DiI-HDL act)
CC(=O)NC(c1cccc(F)c1)c1nc(-c2csc3ccccc23)cs1 (stereo not given)	none (no result: SR-BI DiI inh, SR-BI DiI-HDL act)
CCOc1ccc(/C=N/N(C)c2ccccc2)cc1OC	SMARCA2 activ 8.5 (no result: Vif inh, TAG inh) | SMARCA2 conf 8.1 | VP16 Luc act 12
CCC[C@H](CN[C@@H](CNC)[C@H](C)CC)NCCc1cc(C(F)(F)F)cc(C(F)(F)F)c1	none
COC(=O)c1ccc(OCC(=O)c2ccccc2)cc1	SMARCA2 activ 12.3 | SMARCA2 conf 10.7 | VP16 Luc act 8.5
CC(NC(=O)COC(=O)c1ccc(N2CCCC2=O)cc1)c1ccc(F)cc1 (stereo not given)	SMARCA2 activ 9.4 | SMARCA2 conf inactive | VP16 Luc act inactive
Cc1cc2nc(-c3ccc(SCC(=O)N4CCN(C(=O)c5ccco5)CC4)nc3)[nH]c2cc1C	SMARCA2 activ 10 (no result: TAG inh) | SMARCA2 conf 9.2 | VP16 Luc act 8.8
O=C(c1ccc2c(c1)C(=O)N(CCCO)C2=O)c1ccc2c(c1)C(=O)N(CCCO)C2=O	none
O=c1c2ccccc2nc2n1CCc1c-2[nH]c2ccccc12	SMARCA2 activ 16 | SMARCA2 conf 8.4 | VP16 Luc act 9.3
NC1=C(Cl)C(=O)c2ccc(S(N)(=O)=O)cc2C1=O	none
Cc1ccc(CC(=O)O/N=C(\N)c2ccccn2)cc1	SMARCA2 activ 8.9 | SMARCA2 conf 9.7 | VP16 Luc act 8.4
Cc1ccc(C(=O)N(C)Cc2nc3ccccc3c(=O)[nH]2)cc1NC(=O)c1ccco1	SMARCA2 activ 8.1 | SMARCA2 conf inactive | VP16 Luc act inactive
CCN(CC)S(=O)(=O)c1ccc(NC(=O)c2ccccn2)cc1	SMARCA2 activ 9.8 | SMARCA2 conf inactive | VP16 Luc act 8.5
N#C/C(=C\c1cccnc1)c1nc2c(s1)CCCC2	SMARCA2 activ 8.5 | SMARCA2 conf inactive | VP16 Luc act 16
C/C(=N\NC(=O)c1ccc(CN2CCOCC2)cc1)c1cccc([N+](=O)[O-])c1	none (no result: TAG inh)
CCOC(=O)N1CCN(C(=O)CSc2nc(=O)n3ccccc3n2)CC1	SR-BI DiI-HDL act inconclusive
COc1cc(C(=O)NCCOc2cccc3cccnc23)cc(OC)c1OC	SMARCA2 activ 11 | SMARCA2 conf inactive | VP16 Luc act inactive
CC1(C)CC[C@]2(C(=O)O[C@@H]3OC(CO)[C@@H](O)[C@H](O)[C@H]3O)CC[C@]3(C)C(=CCC4[C@@]5(C)CC[C@H](O[C@@H]6OC(C(=O)O)[C@@H](O)[C@H](O)[C@H]6O)C(C)(C)C5CC[C@]43C)[C@@H]2C1 (stereo not given in full)	none
COc1ccc(NC(=O)/C=C/c2cccc(F)c2)cn1	SMARCA2 activ 12 (no result: TAG inh) | SMARCA2 conf inactive | VP16 Luc act 10
COC(=O)c1c(-c2ccccc2)[nH]c(-c2nccc3ccccc23)c1C(=O)OC	SMARCA2 activ 8.4 (no result: SR-BI DiI inh, SR-BI DiI-HDL act) | SMARCA2 conf inactive | VP16 Luc act inactive
Cc1ccc(NC(=O)CNC(=O)c2ccc(C)s2)nc1	none
O=C(c1ccccc1)N1CCc2ccccc21	none (no result: Vif inh)
COc1cc(SC)ccc1C(=O)OCC(=O)N1CCN(C(C)=O)CC1	none
COC(=O)[C@]12C[C@H](CC(=O)N3CCC(c4ccccc4)CC3)C(=O)N(CCC3=CCCCC3)C1=C[C@H](COCc1ccccc1)O[C@@H]2C	none (no result: Vif inh, TAG inh, SR-BI DiI inh, SR-BI DiI-HDL act)
Cc1cc(NC(=O)c2ccco2)ncc1NC(=O)Cc1ccccc1	SMARCA2 activ 11 | SMARCA2 conf 12 | VP16 Luc act inactive
